T cruzi repl: blocks replication of Trypanosoma cruzi; AID 1885; 300,000 compounds, 1.4% hits; T. cruzi beta-gal in NIH3T3, luminescence, 90 h; inhibition, % (concentration not given with the values);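 active = mean inhibition across valid replicates above about 55%, limit read from the data; inconclusive = mean below that limit but half or more replicates reach it; inactive = mean below it, under half of replicates reach it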;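 note: signal also drops with host cell toxicity which is not excluded here; higher percent means less beta-gal luminescence so fewer parasites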
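assay system = mouse NIH/3T3 fibroblasts infected with β-gal-expressing T. cruzi Tulahuen C4 | input = 5,000 NIH/3T3 host cells per well | buffer or medium = DMEM plus 2% FBS | timing = 3 h host attachment, then at least 90 h co-culture | measured by = GalScreen luminescence, 60 min | evaluation = luminescence reflecting intracellular parasite burden, expressed as percent inhibition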
Calb FLC: affects C. albicans growth with fluconazole; C. albicans CaCi-2 + fluconazole, Alamar Blue growth, 48 h; growth inhibition, % (test concentration not listed); 300,000 compounds, 0.57% hits;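 active = growth inhibition above about 58% in most replicates, limit read from the data, passing the limit was not always enough; inconclusive = exactly half the replicates above a set limit; inactive = most replicates below a set limit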;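 note: all wells also contain fluconazole at 8 µg/ml as a sub-toxic cotreatment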
NALP1 yeast inh: NALP1 inhibition; AID 2071; S. cerevisiae NALP1/ASC/caspase-1 growth, X-gal OD620, 72 h; inhibition, % at 10 µM; 280,000 compounds, 0.61% hits; in the data active = inhibition mostly above about 24%, no sharp cut-off; inactive = mostly below about 32%
PolyA inh: yeast polyadenylation inhibition. AID 1875. activity score, % at 12 µM. 300,000 compounds, 0.02% hits. S. cerevisiae SKY197-pL101 polyadenylation reporter, beta-gal luminescence; efflux-impaired pdr1/pdr3 knockout yeast; score 100 = 6 SD above DMSO;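 active = lowest replicate activity score at least 50, where 100 means six control SD above control mean; inconclusive = lowest score under 50 but half or more replicates reach 50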;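 note: yeast exposed to compound for 9 h at 30 °C; higher score means more reporter readthrough which indicates perturbed polyadenylation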
NLRP3 yeast inh: NALP3 inhibition in yeast. Yeast reconstituted NLRP3/ASC/caspase-1, beta-gal luminescence, 24 h. 330,000 compounds, 0.39% hits. inhibition, % at 10 µM. AID 2825;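 active = inhibition of 50% or more; inactive = inhibition below 50%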
L major viab: Leishmania major promastigote growth inhibition. Leishmania major promastigotes, resazurin fluorescence viability. inhibition, % at 10 µM. 200,000 compounds, 9% hits. AID 1063; in the data active = inhibition above about 50%;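 note: promastigotes grown with compound for 44 hours at 28 °C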
Each line names hits and unclear results; the compound was inactive in the other large screens. This is one part of a sample in which hits are shown more often than they occur.

C/C(N)=C(/C#N)C(=O)CSc1cc(C)c2ccccc2n1	none
CCN1CCN(C(CNS(=O)(=O)c2ccc(Cl)cc2)c2cccnc2)CC1 (configuration not stated)	none (no result: L major viab)
CCOC(=O)C1(Cc2cccc(Cl)c2)CCCN(C(=O)CCOC)C1 (configuration not stated)	none
CCCCN(CCCC)S(=O)(=O)c1ccc(NC(=O)c2cccs2)cc1	T cruzi repl 56, L major viab 94
c1ccc(OCCCCn2cnc3ccccc32)cc1	none
Cc1ccc(NC(=O)CN(c2ccc(Cl)cc2)S(=O)(=O)c2cc([N+](=O)[O-])ccc2Cl)cc1	L major viab 59
CCOC(=O)C1=C(CNCCc2ccc(Cl)cc2)NC(=O)NC1c1ccc2c(c1)OCO2 (configuration not stated)	T cruzi repl 57, L major viab 80
COc1ccc(CCNc2nc(C)nc3c2oc2ccccc23)cc1OC	none
O=C(Nc1ccccc1N1CCCC1)c1ccc([N+](=O)[O-])cc1Cl	T cruzi repl 56
Cc1ccccc1NC(=S)N(CCc1c(C)[nH]c2ccc(F)cc12)Cc1ccncc1	L major viab 98.4
N#CCOc1nc(N2CCCC2)nc(N2CCCC2)n1	L major viab 97
Cc1ccc(C)c(C(=O)COC(=O)C2CCN(c3ccc(C(F)(F)F)cn3)CC2)c1	none (no result: NALP1 yeast inh, L major viab)
CCCCn1c(-c2ccccc2C)nc2cc3[nH]c(=O)c(C(C)C)nc3cc21	none (no result: L major viab)
CCOc1ccc(OCc2cccc(C(=O)N/N=C/c3cccnc3)c2)cc1	L major viab 58.1
O=C(Nc1cccc(S(=O)(=O)N2CCOCC2)c1)c1cn(-c2ccccc2)nc1-c1ccccc1	none (no result: NALP1 yeast inh)
CC1CCN(CCCNC(=O)c2ccc(Cn3c(=S)[nH]c4ccc(Br)cc4c3=O)cc2)CC1	L major viab 98.9
O=C(O)c1cccnc1SCC(=O)N1CCCc2ccccc21	none (no result: NALP1 yeast inh, L major viab)
O=C(O)C1CCCN(S(=O)(=O)c2ccc3c(c2)OCCO3)C1 (configuration not stated)	none
CCc1ccc(C2c3[nH]c4ccccc4c3CCN2C(=O)c2ccc(=O)n(C)n2)cc1 (configuration not stated)	Calb FLC 88
COc1ccc(C(=O)c2cnc3ccccc3c2-c2ccccc2)cc1	none
CN(C)S(=O)(=O)c1cccc(C(=O)N2CCN(Cc3ccccc3)CC2)c1	none
Clc1ccc(-c2cnc3n2CCC3)cc1	none
CC(=O)c1cc2c(cc1NC(=O)CN1Cc3ccccc3C1=O)OCO2	none (no result: L major viab)
CC(C(=O)NCCc1ccc(F)cc1)N1CCN(Cc2ccccc2)CC1 (configuration not stated)	L major viab 83
Cc1ccccc1C(=O)NC(=S)NCCN1CCOCC1	L major viab 82.9
O=C(O)CC(NC(=O)Cc1ccc([N+](=O)[O-])cc1)c1ccc2c(c1)OCO2 (configuration not stated)	none
COc1ccccc1N1CCN(C(=O)CSc2ncnc3scc(-c4ccccc4)c23)CC1	none
COC(=O)c1ccc(NC(=S)NC2CCCCC2)cc1	L major viab 87.0
CSc1ccc(C2c3[nH]c4ccccc4c3CCN2C(=O)c2ccnn2C)cc1 (configuration not stated)	Calb FLC 92
CCOC(=O)C1CCCN(C2CCN(Cc3nc(-c4ccccc4)no3)CC2)C1 (configuration not stated)	T cruzi repl 70, Calb FLC inconclusive, L major viab 73
Cc1c(NC(=O)COc2ccc3ccccc3c2)c(=O)n(-c2ccccc2)n1C	none (no result: L major viab)
COc1ccc(C(C[N+](=O)[O-])c2c(C)cc3ccccn23)cc1 (configuration not stated)	L major viab 99
O=C(OC1CCCCC1)c1ccc(NC(=O)c2ccco2)cc1	L major viab 75.2
O=C(NC1CCN(Cc2ccccc2)CC1)C(NS(=O)(=O)c1cccc2nsnc12)c1ccccc1 (configuration not stated)	L major viab 51
Cc1ccc(-c2csc(NC(=O)C3CCN(S(=O)(=O)c4cccs4)CC3)n2)cc1	L major viab 76
Cc1ccc(NC(=O)C2CCN(S(=O)(=O)c3cccs3)CC2)cc1	none
CNC[C@H]1Oc2c(NS(=O)(=O)c3ccccc3)cccc2C(=O)N([C@H](C)CO)C[C@@H]1C	none (no result: T cruzi repl, Calb FLC, NALP1 yeast inh, PolyA inh, L major viab)
Oc1[nH]c2ccccc2c1N=Nc1nncc2ccccc12	PolyA inh inconclusive (no result: NALP1 yeast inh, L major viab)
Cc1nn(-c2ccccc2)c(/N=C/c2ccc(O)cc2)c1-c1ccccc1	L major viab 52
O=C(Nc1ccc2c(c1)CCC2)Nc1ccccc1F	PolyA inh inconclusive (no result: L major viab)
CCn1cnc2cc(NC(=O)c3cccs3)ccc21	none
COc1ccc(OCc2nnc(SCC(=O)c3c(N)n(C)c(=O)n(C)c3=O)n2-c2ccccc2F)cc1	none
COC(=O)N/N=C/c1ccc([N+](=O)[O-])o1	T cruzi repl 55, L major viab 99
O=C(O)c1cccc(S(=O)(=O)N2CCCC(c3nc4c(nnn4Cc4ccc(F)cc4)c(=O)[nH]3)C2)c1 (configuration not stated)	T cruzi repl inconclusive (no result: L major viab)
O=C(/C=C/c1cccc(F)c1)N(c1ccccn1)C1CCCCC1	none
C=C1CCC2C(C)(C)[C@H](O)CC[C@@]2(C)[C@@H]1COc1cc(=O)oc2ccccc12 (some centres not stated)	L major viab 98
O=C1[C@H]2[C@@H](c3ccc(F)cc3)N3C(=O)N(c4cccc(F)c4)C(=O)[C@@]3(Cc3ccc(Cl)cc3)[C@H]2C(=O)N1C1CCCCC1	none (no result: NALP1 yeast inh, L major viab)
COc1ccc(-c2cc(C(F)(F)F)nc(NCc3cccs3)n2)cc1	T cruzi repl 55.1
Cc1ccc(C(C(=O)NC2CCCCC2)N2CCCC2)cc1 (configuration not stated)	none
Cc1noc2ncnc(Sc3ccc(Cl)cc3)c12	Calb FLC 85.7
Cc1ccc(OCc2nnc(SCC(=O)Nc3cccc4ccccc34)n2-c2ccccc2)cc1	L major viab 95
CCCNC(=O)Nc1ccc(C(F)(F)F)cc1	none
COc1ccc(-c2c[n+]3c4n2CCCCC4=C(c2ccc(Br)cc2)C3)cc1	L major viab 100 (no result: NLRP3 yeast inh)
COc1ccc(/C=C(\C#N)C(=O)NCCc2ccccc2)cc1OCc1ccccc1	L major viab 96
Cc1ccc(Cn2ncc3c(N4CCN(C)CC4)ncnc32)cc1	none
COc1cccc(C(CNC(=O)C(c2ccccc2)c2ccccc2)N(C)C)c1 (configuration not stated)	none (no result: L major viab)
CCCCOC(=O)C1=C(C)Nc2ncnn2C1c1cc(OC)ccc1OC (configuration not stated)	none
Cc1ccc(Cn2ncc3c(N4CCN(Cc5ccc(Cl)cc5)CC4)ncnc32)cc1	L major viab 68.9
CN(C)c1nc2ccccc2c(N)c1-c1ccccc1	L major viab 95.9 (no result: T cruzi repl, Calb FLC, PolyA inh)
CC1CCc2onc(C(=O)NCc3ccco3)c2C1 (configuration not stated)	none
CCN(CC)S(=O)(=O)c1ccc(Cl)c(C(=O)Nc2cc(C)nn2-c2ccccc2)c1	L major viab 65

Screening results deposited in PubChem BioAssay by several laboratories.
